# The source made the active and inactive calls. No cut-off for these calls is given here.
# Key:
# [1] = tested on: PBMC; experiment: Cytotoxicity against human fresh PBMCs up to 30 uM; assay type: cell-based
# How it was run: (§1)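 HL-60 cells, quiescent (fresh) PBMC and phytohemagglutinin-activated healthy human PBMC cultured 48 h over a concentration range of compound. Proliferation measured. Means ± SE of two independent experiments, each in triplicate.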
# [2] = tested on: HL-60; experiment: Induction of apoptosis in human HL60 cells assessed as hypodiploid cells level at 30 uM incubated for 24 hrs in presence of caspase-8 inhibitor z-IETD-fmk by flow cytometry; assay type: functional, cell-based
# How it was run: (§2)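 HL-60 cells given 30 µM compound for 24 h, alone or with z-VAD-fmk (100 µM), z-DEVD-fmk, z-IETD-fmk or z-LEHD-fmk (each 50 µM). Propidium iodide staining, hypodiploid cells quantified by flow cytometry. Three independent experiments, each in triplicate.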
# [3] = tested on: HL-60; experiment: Induction of procaspase-3 processing in human HL60 cells at 30 uM incubated for 24 hrs by immunoblotting method; assay type: functional, cell-based
# How it was run: (§3)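 HL-60 cells (1 × 10⁶/mL) exposed to compound, harvested at 24 h. Lysed in Tris-HCl pH 7.4/Triton X-100 buffer with phosphatase and protease inhibitors, 15 min at 4 °C. Equal protein run on SDS-PAGE (7.5% PARP, 12.5% caspases) and immunoblotted on PVDF. β-Actin used as loading control.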
# [4] = tested on: HL-60; experiment: Cell cycle arrest in human HL60 cells assessed as accumulation at G1 phase at 10 uM incubated for 24 hrs by flow cytometry (reference value: 48 +/- 1.6%); assay type: functional
# [5] = tested on: HL-60; experiment: Induction of DNA fragmentation in human HL60 cells at 30 uM incubated for 24 hrs by agarose gel electrophoresis; assay type: functional, cell-based
# How it was run: (§4)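 HL-60 cells treated with the indicated concentrations. Genomic DNA extracted, run on agarose gel and visualised under UV after ethidium bromide staining, looking for internucleosomal fragmentation.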
# [6] = tested on: HL-60; experiment: Induction of apoptosis in human HL60 cells assessed as changes in nuclear morphology at 30 uM incubated for 24 hrs by fluorescence microscopy (reference value: 4.9 +/- 1.0%)
# [7] = tested on: HL-60; experiment: Induction of caspase activation in human HL60 cells assessed as increase in PARP cleavage at 30 uM incubated for 24 hrs by immunoblotting method; assay type: functional, cell-based; how it was run: as §3
# [8] = tested on: PBMC; experiment: Cytotoxicity against human proliferating PBMCs up to 30 uM; assay type: cell-based; how it was run: as §1
# [9] = tested on: HL-60; experiment: Cell cycle arrest in human HL60 cells assessed as accumulation at G2/M phase at 10 uM incubated for 24 hrs by flow cytometry (reference value: 33.2 +/- 2.1%); assay type: functional
# [10] = target: T1, MAP kinase p38 (Homo sapiens) (UniProt O15264+Q15759+Q16539+P53778); experiment: Induction of p38MAPK phosphorylation in human HL60 cells after 2 hrs by Western blotting; assay type: cell-based; settings: HL-60
# How it was run: (§5)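 HL-60 cells (1 × 10⁶/mL) treated with compound (10–30 µM) for various times. Where used, PD98059 (10 µM) was added 1 h beforehand. Lysates run on 10% SDS-PAGE and immunoblotted for phosphorylated ERK 1/2, JNK/SAPK or p38MAPK. Blots stripped and reprobed for the total kinase as loading control.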
# [11] = tested on: HL-60; experiment: Induction of apoptosis in human HL60 cells assessed as hypodiploid cells level incubated for 24 hrs in presence of 2 uM p38MAPK inhibitor SB203580 by flow cytometry; assay type: functional, cell-based
# How it was run: (§6)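 HL-60 cells preincubated 1 h with PD98059 (10 µM), SP600125 (10 µM) or SB203580 (2 µM), then treated with compound. Hypodiploid (apoptotic) cells quantified by flow cytometry of propidium iodide-stained nuclei. Three independent experiments, each in triplicate.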
# [12] = tested on: HL-60; experiment: Cell cycle arrest in human HL60 cells assessed as accumulation at G1 phase at 30 uM incubated for 24 hrs by flow cytometry (reference value: 48 +/- 1.6%); assay type: functional
# [13] = target: T2, c-Jun N-terminal kinase, JNK (Homo sapiens) (UniProt P45983+P53779+P45984); experiment: Induction of JNK/SAPK phosphorylation in human HL60 cells after 30 mins by Western blotting; assay type: cell-based; settings: HL-60; how it was run: as §5
# [14] = target: T2, c-Jun N-terminal kinase, JNK (Homo sapiens); experiment: Induction of JNK/SAPK phosphorylation in human HL60 cells after 6 hrs by Western blotting; assay type: cell-based; settings: HL-60; how it was run: as §5
# [15] = tested on: HL-60; experiment: Cytotoxicity against human HL60 cells up to 30 uM after 72 hrs by MTT assay; assay type: functional, cell-based
# [16] = tested on: HL-60; experiment: Cell cycle arrest in human HL60 cells assessed as accumulation at S phase at 30 uM incubated for 24 hrs by flow cytometry (reference value: 16.7 +/- 0.5%); assay type: functional
# [17] = target: T3, Mitogen-activated protein kinase; ERK1/ERK2 (Homo sapiens) (UniProt P27361+P28482); experiment: Induction of ERK1/2 phosphorylation in human HL60 cells after 6 hrs by Western blotting; assay type: cell-based; settings: HL-60; how it was run: as §5
# [18] = Cytotoxicity against human HL60/MX1 cells after 72 hrs by MTT assay; assay type: functional, cell-based; settings: HL60/MX1, 72 h
# How it was run: (§7)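 MTT colorimetric assay on HL-60 and HL-60/MX1 cells (RPMI 1640, 10% heat-inactivated FBS), 72 h exposure, absorbance 570 nm. IC50 obtained graphically by curve fitting. Means ± S.E. of three independent experiments, each in triplicate.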
# [19] = tested on: HL-60; experiment: Cell cycle arrest in human HL60 cells assessed as accumulation at subG1 phase at 10 uM incubated for 24 hrs by flow cytometry (reference value: 2.3 +/- 0.5%); assay type: functional
# [20] = tested on: HL-60; experiment: Induction of apoptosis in human HL60 cells assessed as incidence of condensed and fragmented chromatin at 30 uM incubated for 24 hrs by fluorescent microscopy; assay type: functional, cell-based
# [21] = tested on: HL-60; experiment: Cell cycle arrest in human HL60 cells assessed as accumulation at S phase at 10 uM incubated for 24 hrs by flow cytometry (reference value: 16.7 +/- 0.5%); assay type: functional
# [22] = tested on: HL-60; experiment: Cell cycle arrest in human HL60 cells assessed as accumulation at G2/M phase at 30 uM incubated for 24 hrs by flow cytometry (reference value: 33.2 +/- 2.1%); assay type: functional
# [23] = target: T1, MAP kinase p38 (Homo sapiens); experiment: Induction of p38MAPK phosphorylation in human HL60 cells after 30 mins by Western blotting; assay type: cell-based; settings: HL-60; how it was run: as §5
# [24] = tested on: HL-60; experiment: Induction of DNA fragmentation in human HL60 cells at 10 uM incubated for 24 hrs by agarose gel electrophoresis; assay type: functional, cell-based; how it was run: as §4
# [25] = tested on: HL-60; experiment: Induction of apoptosis in human HL60 cells assessed as hypodiploid cells level at 30 uM incubated for 24 hrs in presence of caspase inhibitor z-VAD-fmk by flow cytometry; assay type: functional, cell-based; how it was run: as §2
# [26] = tested on: HL-60; experiment: Induction of procaspase-6 processing in human HL60 cells at 30 uM incubated for 24 hrs by immunoblotting method; assay type: functional, cell-based; how it was run: as §3
# [27] = tested on: HL-60; experiment: Cytotoxicity against human HL60 cells after 72 hrs by MTT assay; assay type: functional, cell-based; settings: HL-60, 72 h; how it was run: as §7
# [28] = target: T3, Mitogen-activated protein kinase; ERK1/ERK2 (Homo sapiens); experiment: Induction of ERK1/2 phosphorylation in human HL60 cells after 30 mins by Western blotting; assay type: cell-based; settings: HL-60; how it was run: as §5
# [29] = tested on: HL-60; experiment: Induction of apoptosis in human HL60 cells assessed as hypodiploid cells level incubated for 24 hrs in presence of 10 uM JNK/SAPK inhibitor SP600125 by flow cytometry; assay type: functional, cell-based; how it was run: as §6
# [30] = tested on: HL-60; experiment: Induction of Bid protein cleavage in human HL60 cells at 30 uM incubated for 24 hrs by Western blotting method; assay type: functional, cell-based; how it was run: as §3
# [31] = tested on: HL-60; experiment: Induction of apoptosis in human HL60 cells assessed as hypodiploid cells level at 30 uM incubated for 24 hrs in presence of caspase-9 inhibitor z-LEHD-fmk by flow cytometry; assay type: functional, cell-based; how it was run: as §2
# [32] = target: T3, Mitogen-activated protein kinase; ERK1/ERK2 (Homo sapiens); experiment: Induction of ERK1/2 phosphorylation in human HL60 cells after 30 mins in presence of 10 uM MEK1/2 inhibitor PD98059 by Western blotting; assay type: cell-based; settings: HL-60; how it was run: as §5
# [33] = tested on: HL-60; experiment: Induction of procaspase-8 hydrolysis in human HL60 cells at 30 uM incubated for 24 hrs by immunoblotting method; assay type: functional, cell-based; how it was run: as §3
# [34] = tested on: HL-60; experiment: Induction of procaspase-7 processing in human HL60 cells at 30 uM incubated for 24 hrs by immunoblotting method; assay type: functional, cell-based; how it was run: as §3
# [35] = tested on: HL-60; experiment: Induction of p21'Cip1 protein expression in human HL60 cells at 30 uM incubated for 24 hrs by Western blotting method; assay type: functional, cell-based; how it was run: as §3
# [36] = tested on: HL-60; experiment: Induction of cytochrome-c release in human HL60 cells at 30 uM incubated for 24 hrs by immunoblotting method; assay type: functional, cell-based
# How it was run: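 HL-60 cells treated 24 h with 30 µM compound. Cytosolic extracts immunoblotted for cytochrome c released from mitochondria. β-Actin used as loading control.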
# [37] = tested on: HL-60; experiment: Induction of cyclin D1 protein expression in human HL60 cells at 30 uM incubated for 24 hrs by Western blotting method; assay type: functional, cell-based; how it was run: as §3
# [38] = tested on: HL-60; experiment: Induction of procaspase-9 cleavage in human HL60 cells at 30 uM incubated for 24 hrs by immunoblotting method; assay type: functional, cell-based; how it was run: as §3
# [39] = tested on: HL-60; experiment: Cell cycle arrest in human HL60 cells assessed as accumulation at subG1 phase at 30 uM incubated for 24 hrs by flow cytometry (reference value: 2.3 +/- 0.5%); assay type: functional
# [40] = tested on: HL-60; experiment: Induction of apoptosis in human HL60 cells assessed as hypodiploid cells level at 30 uM incubated for 24 hrs in presence of caspase-3 and -7 inhibitor z-DEVD-fmk by flow cytometry; assay type: functional, cell-based; how it was run: as §2
# [41] = tested on: HL-60; experiment: Increase in apoptosis in human HL60 cells assessed as hypodiploid cells level incubated for 24 hrs in presence of 10 uM MEK1/2 inhibitor PD98059 by flow cytometry (reference value: 16%); assay type: functional; how it was run: as §6
# [42] = tested on: HL-60; experiment: Cytotoxicity against human HL60 cells at 100 uM after 72 hrs by MTT assay
# T3 sequence (P27361 whole entry, looked up): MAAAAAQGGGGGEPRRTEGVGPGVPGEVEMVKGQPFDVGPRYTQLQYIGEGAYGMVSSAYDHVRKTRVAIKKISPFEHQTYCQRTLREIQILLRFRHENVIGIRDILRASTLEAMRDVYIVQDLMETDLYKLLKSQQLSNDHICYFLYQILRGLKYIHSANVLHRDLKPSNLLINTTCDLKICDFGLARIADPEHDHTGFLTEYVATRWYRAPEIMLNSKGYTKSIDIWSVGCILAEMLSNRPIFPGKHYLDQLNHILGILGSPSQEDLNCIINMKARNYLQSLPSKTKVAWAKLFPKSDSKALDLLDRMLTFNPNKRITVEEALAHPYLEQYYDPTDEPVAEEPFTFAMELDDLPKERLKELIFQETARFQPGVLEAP
# T3 sequence (P28482 whole entry, looked up): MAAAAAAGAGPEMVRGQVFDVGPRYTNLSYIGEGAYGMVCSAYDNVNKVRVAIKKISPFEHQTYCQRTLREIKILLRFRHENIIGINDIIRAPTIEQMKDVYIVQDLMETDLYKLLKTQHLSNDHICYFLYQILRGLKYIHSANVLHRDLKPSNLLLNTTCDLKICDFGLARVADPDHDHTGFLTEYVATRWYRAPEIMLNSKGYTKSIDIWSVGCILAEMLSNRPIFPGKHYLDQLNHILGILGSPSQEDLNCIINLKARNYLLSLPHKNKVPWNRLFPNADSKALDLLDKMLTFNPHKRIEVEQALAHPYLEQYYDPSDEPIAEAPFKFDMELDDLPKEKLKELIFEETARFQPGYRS
smiles,measurement,setting,value
COC(=O)c1c(C)c(C)cc2c(=O)cc(-c3ccccc3Cl)oc12,Activity,[1],Non-toxic
same,Activity,[2],inactive
same,Activity,[3],Active
same,Activity,[4],54.9%
same,Activity,[5],Active
same,Activity,[6],30.6%
same,Activity,[7],Active
same,Activity,[8],Non-toxic
same,Activity,[9],22.9%
same,Activity,[10],inactive
same,Activity,[11],Active
same,Activity,[12],47.2%
same,Activity,[13],Active
same,Activity,[14],Active
same,Activity,[15],Active
same,Activity,[16],7.8%
same,Activity,[17],Active
same,IC50,[18],70.7 µM
same,Activity,[19],6.3%
same,Activity,[20],Active
same,Activity,[21],16.7%
same,Activity,[22],13.5%
same,Activity,[23],Active
same,Activity,[24],Active
same,Activity,[25],inactive
same,Activity,[26],Active
same,IC50,[27],9.3 µM
same,Activity,[28],Active
same,Activity,[29],Active
same,Activity,[30],Active
same,Activity,[31],inactive
same,Activity,[32],inactive
same,Activity,[33],Active
same,Activity,[34],Active
same,Activity,[35],Active
same,Activity,[36],Active
same,Activity,[37],Active
same,Activity,[38],Active
same,Activity,[39],28.1%
same,Activity,[40],inactive
same,Activity,[41],32%
same,Activity,[42],Active

# From ChEMBL document CHEMBL2169813, “Cell death triggered by synthetic flavonoids in human leukemia cells is amplified by the inhibition of extracellular signal-regulated kinase signaling” (Eur J Med Chem, 2012)
